# Compound activity deposited in PubChem BioAssay by several laboratories.
# V1R ag counter = agonists of human V1a receptor, primary screen, counter-screen for OXTR agonist project, fluorescence, CHO-V1R cells | activation, % at 3 µM | 320,000 tested, 0.25% active | Fluo-8 calcium fluorescence, agonist mode; 0% DMSO, 100% 3 nM vasopressin | Vasopressin V1a receptor (Homo sapiens), P37288;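 active = activation above the mean activation of all tested compounds plus 3 SD, per screening run, cut at about 20% in these data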;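 note: signal is peak over basal fluorescence ratio across a 100 second FLIPR read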
# OXTR ag = human OXTR agonists, primary screen, fluorescence, CHO-OTR cells, Fluo-8 calcium; Oxytocin receptor (Homo sapiens), P30559; Fluo-8 calcium fluorescence; normalized: DMSO 0%, oxytocin 100%; activation, % at 3 µM; 320,000 tested, 0.32% active; AID 2435, 2010;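 active = activation above the mean of all tested compounds plus 3 SD, cutoff set per screening run, cut at about 20% in these data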;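 note: peak over basal fluorescence ratio from a 100 s FLIPR kinetic read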
# CRFBP-R2 agonist = agonists of CRF-BP/CRF-R2 complex, primary screen, cell-based, HEK293, calcium dye fluorescence, uHTS | 350,000 tested, 0.46% active | activation, % at 13.2 µM | calcium dye fluorescence (FLIPR); percent of saturating CRF peptide response | AID 588473, 2011 | CRF-binding protein / CRF receptor 2 complex (human);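 active = activation of at least 50%, plus an integration ratio under a set limit after plate pattern correction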;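 note: plate controls were neutral control wells without compound for no effect and CRF at EC100 for full effect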
# TRPML3 ag = human TRPML3 channel agonists, primary screen, cell-based, HEK293 TRPML3-YFP, Fluo-8 calcium fluorescence, 3 µM | Mucolipin-3 (Homo sapiens), Q8TDD5 | 100% = the carbachol control signal | activation, % at 3 µM | 220,000 tested, 0.29% active;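 active = activation above its plate's cutoff, the mean activation of the plate's test wells plus 3 SD, cut at about 12% in these data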;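 note: 0% = DMSO only wells and 100% = carbachol wells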
# Target sequence (Q8TDD5 whole entry, looked up): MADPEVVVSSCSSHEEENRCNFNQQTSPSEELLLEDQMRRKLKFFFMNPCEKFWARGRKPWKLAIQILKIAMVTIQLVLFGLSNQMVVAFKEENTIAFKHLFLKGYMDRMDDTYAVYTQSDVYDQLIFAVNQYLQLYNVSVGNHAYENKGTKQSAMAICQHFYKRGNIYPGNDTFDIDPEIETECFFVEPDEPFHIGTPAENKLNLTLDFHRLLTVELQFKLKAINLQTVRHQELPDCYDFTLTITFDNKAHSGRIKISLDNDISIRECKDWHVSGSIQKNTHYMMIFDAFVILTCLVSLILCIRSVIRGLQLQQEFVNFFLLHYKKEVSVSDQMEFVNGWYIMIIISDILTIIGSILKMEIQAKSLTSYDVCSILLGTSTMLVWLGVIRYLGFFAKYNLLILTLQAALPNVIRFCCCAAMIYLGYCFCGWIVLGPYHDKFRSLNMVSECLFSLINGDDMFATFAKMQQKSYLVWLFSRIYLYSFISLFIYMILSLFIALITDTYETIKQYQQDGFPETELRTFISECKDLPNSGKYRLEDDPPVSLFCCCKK
#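 Material: TRPML3-YFP stable HEK293 cells | Dosing: One concentration, 3 µM nominal, 0.3% DMSO | Timing: 125 s total fluorescence read per well | Technique: Fluo-8 calcium dye fluorescence, ex 470-495, em 515-575 nm | Measure: Percent activation from peak-to-basal fluorescence ratio, scaled between DMSO and carbachol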
# TRPN1 ag = zebrafish TRPN1 channel agonists, primary screen, cell-based, HEK293, calcium fluorescence; transient receptor potential cation channel N1 (TRPN1/NompC), Danio rerio; HEK293 zebrafish TRPN1-YFP, Fluo-8 calcium fluorescence; 100% = response to 87 µM carbachol; activation, % at 3 µM; 220,000 tested, 0.18% active; AID 1424, 2008;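 active = activation above its plate's cutoff, the mean activation of test wells on that plate plus 3 SD, cut at about 19% in these data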;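 note: 0% = DMSO alone and 100% = 87 µM carbachol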
#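 System: zebrafish TRPN1-YFP in HEK293 cells / Dosing: 3 µM single point / Timing: dye loading 1 h at 37 °C, then 30 min room temperature / Signal: Fluo-8 calcium fluorescence, excitation 470-495 nm, emission 515-575 nm / Read-out basis: percent activation from peak over basal fluorescence ratio, control-normalized / Control set: high carbachol 87 µM, low DMSO alone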
# OXTR potentiator = human OXTR potentiators, primary screen, fluorescence, CHO-OTR cells, Fluo-8 calcium; 320,000 tested, 0.061% active; activation, % at 3 µM; Fluo-8 calcium fluorescence, potentiator mode; 0% = oxytocin EC15, 100% = EC100;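 active = activation above that plate's cutoff, the mean activation of tested compounds plus 3 SD, cut at about 6.6% in these data, passing the limit was not always enough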;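 note: 100% uses oxytocin at 75 nM as the full agonist control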
#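 Assay system: CHO cell line stably expressing human OTR | Also added: Oxytocin at about EC15, sub-maximal agonist stimulus | Times: Compound 6 min at room temperature before oxytocin, 100 s read | Measured by: Fluo-8 intracellular calcium fluorescence, ex 470-495, em 515-575 nm | Controls: EC15 oxytocin alone as 0%, 75 nM oxytocin as 100%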
# An asterisk follows results filed as active; x = not tested or not shown. Only some compounds are listed: those with a hit (about 0.85% of all), similar ones and a draw of the others.
SMILES,V1R ag counter,OXTR ag,CRFBP-R2 agonist,TRPML3 ag,TRPN1 ag,OXTR potentiator
O=C(COC(=O)c1ccccc1C(=O)OCC(=O)NCCc1c[nH]c2ccccc12)NCCc1c[nH]c2ccccc12,2.4,1.8,0.0,x,x,-19.8
CC1=NN(c2ccccc2)C(=O)/C1=C\C=C1\N(C)c2ccccc2C1(C)C,36.4*,31.3*,45.7,5.0,15.2,-13.3
O=C(NC(=S)NNC(=O)c1ccccc1O)c1ccc(F)cc1,32.0*,34.3*,31.9,x,x,-25.7
CCOc1ccc(C2C=C(c3ccc(C)cc3)Nc3nnnn32)cc1 (configuration not stated),0.7,3.4,69.4*,0.9,0.2,-4.2
N#Cc1c(N)n(C2OC(CO)C(O)C2O)c2ncnc(N)c12 (configuration not stated),x,x,-0.5,x,x,x
O=C(NNC(=S)NC(=O)c1ccccc1Cl)c1cccc([N+](=O)[O-])c1,23.1*,28.4*,65.3*,x,x,-10.9
COc1ccc(OC)c(NC(=O)C(=O)NNC(=O)C23CC4CC(CC(C4)C2)C3)c1,12.5,5.1,55.0*,26.7*,42.5*,-15.2
COc1cc(/C=N/N2C(=O)CSC2=S)cc(Br)c1O,x,x,31.3,24.2*,40.7*,x
O=c1c2cc(C(F)(F)F)ccc2sn1-c1ccccc1,x,x,60.8*,x,x,x
CN1C/C(=C/c2ccncc2)C(=O)/C(=C/c2ccncc2)C1,-0.3,-0.4,1.2,x,x,-8.7
Cc1cc(=O)oc(C)c1C(=O)Nc1ccc2nsnc2c1,1.2,1.2,1.1,0.7,1.3,-5.5
O=c1oc2c(O)cccc2cc1-c1nc2ccccc2[nH]1,x,x,183.6*,x,x,x
Cc1ccc(S(=O)(=O)N2CCC(=O)N(C(COCc3ccc(Cl)cc3)C(C)C)CC2)cc1 (configuration not stated),1.3,-2.1,-1.8,14.0*,-1.3,-9.3
CCN(CC)c1ccc(C=C2C(=O)OC3(CCCCC3)OC2=O)cc1,0.8,0.5,32.4,2.0,3.0,-7.5
N#Cc1ccc(CN2CCN(C(=O)CCNS(=O)(=O)c3ccc(F)c(Cl)c3)CC2)cc1,5.0,5.7,-0.9,x,x,-8.3
CCN(CC)c1ccc(/C=C(\C#N)c2nc(-c3cccs3)c(NC(C)=O)s2)cc1,x,x,x,29.4*,21.6*,x
Cc1nn(C)cc1C(C(=O)NC1CCCCC1)N(C(=O)Cc1cccs1)c1ccc(Cl)cc1 (configuration not stated),10.7,5.6,58.1*,1.0,1.1,-7.0
O=c1oc2c(CN3CCN(CCO)CC3)c(O)ccc2cc1-c1ccccn1,-0.2,1.5,70.9*,1.0,1.1,0.0
N#C/C(=N\Nc1cccc(C(F)(F)F)c1)C(=O)c1ccsc1,13.1,12.0,34.6,13.7*,24.2*,-12.1
COC(=O)c1sc(NC(=S)NC(=O)c2ccc(F)cc2)nc1C,0.3,1.1,x,0.6,0.6,-1.7
Oc1ccc(C[C@H]2CNC(=S)N2CC2CCCN2C[C@H](Cc2ccc(O)cc2)N2C[C@H](Cc3ccc(O)cc3)N(CC3CCCCC3)C2=S)cc1 (some centres not stated),x,x,-0.6,x,x,x
CCCN(CC1CC1)C(=S)NC(=O)c1cc(Br)ccc1Cl,x,x,-1.8,x,x,x
COc1ccc(NC(=O)C(Cl)=C(Cl)Cl)cn1,x,x,1.9,0.0,-0.1,x
CN1/C(=C\C=C(/C#N)C(=O)Nc2ccccc2F)C(C)(C)c2ccccc21,8.3,6.6,257.3*,2.0,1.4,-14.1
COc1cc(CNCCc2ccc(S(N)(=O)=O)cc2)ccc1OCc1ccc(Cl)cc1,8.8,8.8,4.3,2.7,4.2,-11.9
SMILES,V1R ag counter,OXTR ag,CRFBP-R2 agonist,TRPML3 ag,TRPN1 ag,OXTR potentiator
O=C(NC(Cc1ccccc1)C(=O)O)/C(=C\c1ccc(Cl)cc1)NC(=O)c1ccco1 (configuration not stated),1.3,-0.7,-2.6,x,x,2.6
CC(=O)c1ccccc1NC(=O)COC(=O)CN1C(=O)C2CCCCC2C1=O (configuration not stated),0.6,0.8,-0.7,x,x,-9.0
COC(=O)c1scc(C)c1NC(=O)c1ccccc1F,-0.5,-1.7,203.6*,x,x,-9.2
Cc1cccc(NC(=O)CN2CCN(C(=O)CNC(=O)c3ccc(-c4ccccc4)cc3)CC2)c1C,x,x,-2.2,x,x,x
CCN(CC(=O)Nc1ccc(OC)cc1)C(=O)c1ccc(NS(=O)(=O)c2ccc(C(C)=O)cc2)cc1,0.5,0.6,-1.2,x,x,-4.9
C=C1[C@@H](O)[C@H](Cc2ccccc2)N(Cc2ccccc2Br)S1(=O)=O,x,x,-0.1,x,x,x
O=S(=O)([O-])CCC[n+]1c(/C=C\Nc2ccccc2)oc2ccc(-c3ccccc3)cc21,x,x,x,25.0*,119.0*,x
CCn1c(C)c(C(C)=O)c(N2CCN(C(c3ccccc3)c3ccccc3)CC2)nc1=S,0.4,0.0,2.4,1.0,1.7,0.1
CS(=O)(=O)NCc1ccccc1Br,-0.4,0.4,x,x,x,-2.1
Cc1ccc(C(=O)OCC(=O)c2c[nH]c3ccccc23)cc1,0.2,0.6,0.6,0.7,0.3,-9.7
O=C(c1ccccc1Cl)N1N=C(c2cccs2)CC1c1cccc(O)c1 (configuration not stated),1.8,3.8,-1.2,x,x,-5.7
CN1C(=O)c2ccccc2CC12c1ccccc1C(=O)N2C (configuration not stated),x,x,-0.9,x,x,x
COCC(=O)N1CCC(Oc2ccc(C(=O)NCCCC3CCCC3)cc2)CC1,x,x,0.2,x,x,x
CCCCCn1nc(C)c(/C=N\NC(=O)c2cc(C)oc2C)c1C,-0.9,-1.0,106.9*,0.7,-0.1,-6.8
CC(NC(=O)c1ccc(Cl)c(S(=O)(=O)NC2CC2)c1)c1ccco1 (configuration not stated),x,x,1.8,x,x,x
Nc1ccc2nc(-c3ccccc3)cnc2c1,5.3,8.5,66.2*,x,x,-3.7
COC(=O)c1sc(NC(=S)NC(=O)c2cccc(Br)c2)nc1C,0.0,0.3,59.8*,x,x,-5.8
